# Wnt bcat act – activates Wnt/beta-catenin signaling in a reporter cell assay; 300,000 tested, 1.2% active; activator, plate reader; activation, % at 9.35 µM; in the data active = activation above about 30%, passing the limit was not always enough; inconclusive = no clear call, values can overlap the other calls;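 also: 0% = neutral control wells and 100% = positive control wells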
# MITF act – MITF TRPM1 promoter activation in melanoma cells | SK-MEL-5 TRPM1-promoter luciferase, 24 h; % of positive control, neutral wells = 0 | activation, % at 12.5 µM | 300,000 tested, 0.75% active | AID 588334;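 active = mean activation of at least 80% with every replicate also reaching 80%; inconclusive = mean reaches 80% but some replicate falls short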;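 also: 0% = neutral control wells and 100% = parthenolide positive control wells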
# Cneo AK release – causes C. neoformans cell lysis; adenylate kinase release luminescence, 4 h; normalised: neutral wells 0, clomiphene wells 100; lysis activity, % at 15 µM; 360,000 tested, 0.2% active;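 active = mean lysis activity across replicates of at least 80%, whatever share of replicates individually reach that level; inactive = mean lysis activity below 80%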
#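 Assay system: C. neoformans cells. Amount: yeast cell density of 5 × 10^6 cells/mL. Technique: AK luminescence. Buffer or medium: YPD. Times: static 4 h at 37 °C with compound, 1 h detection. Dosing: single-point compound dose. Read-out: lysis from increased AK signal.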
# ERAP1 inh – blocks human ERAP1 aminopeptidase activity. recombinant ERAP1, Leu-AMC fluorescence, 60 min. 340,000 tested, 0.15% active. AID 652197. inhibition, % at 10.7 µM. Q9NZ08;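 active = mean replicate inhibition of at least 30%, or all replicates individually reaching that 30% level; inactive = mean below 30% and not every replicate reaching it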;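 also: 0% = neutral control wells and 100% = L-leucinethiol positive control wells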
# Target sequence (Q9NZ08 whole entry, looked up): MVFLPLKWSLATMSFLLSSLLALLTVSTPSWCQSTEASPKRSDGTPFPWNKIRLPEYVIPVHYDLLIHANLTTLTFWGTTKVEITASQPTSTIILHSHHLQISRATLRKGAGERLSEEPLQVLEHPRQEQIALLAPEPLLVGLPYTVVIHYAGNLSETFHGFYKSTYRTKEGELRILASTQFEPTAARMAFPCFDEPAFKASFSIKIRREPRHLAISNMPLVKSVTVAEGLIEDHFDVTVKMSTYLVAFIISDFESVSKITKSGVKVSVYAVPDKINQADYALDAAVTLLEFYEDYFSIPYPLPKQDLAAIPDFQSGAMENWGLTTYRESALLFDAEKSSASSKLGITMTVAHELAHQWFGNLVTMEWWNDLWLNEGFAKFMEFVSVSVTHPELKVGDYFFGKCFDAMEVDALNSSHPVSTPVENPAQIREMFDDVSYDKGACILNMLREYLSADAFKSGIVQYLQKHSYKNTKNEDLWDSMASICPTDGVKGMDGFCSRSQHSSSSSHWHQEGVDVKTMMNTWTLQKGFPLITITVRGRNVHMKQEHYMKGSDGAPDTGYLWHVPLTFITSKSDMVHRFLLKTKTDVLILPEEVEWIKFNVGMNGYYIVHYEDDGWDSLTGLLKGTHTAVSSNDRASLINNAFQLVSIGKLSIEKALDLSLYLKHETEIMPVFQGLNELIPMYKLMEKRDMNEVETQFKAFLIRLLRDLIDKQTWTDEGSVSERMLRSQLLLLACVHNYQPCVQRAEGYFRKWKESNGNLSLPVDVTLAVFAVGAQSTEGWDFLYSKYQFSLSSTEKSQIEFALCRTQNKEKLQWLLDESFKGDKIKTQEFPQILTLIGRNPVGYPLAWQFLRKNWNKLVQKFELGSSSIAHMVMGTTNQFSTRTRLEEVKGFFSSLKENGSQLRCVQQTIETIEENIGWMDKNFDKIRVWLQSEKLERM
# HIV Env fusion – inhibitors of HIV Env-mediated cell fusion; HeLa-JRFL Env/CEM21 cell fusion, luciferase; 360,000 tested, 1.1% active; inhibition, % at 12.3 µM;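 active = mean replicate inhibition score of at least 50 and every replicate individually at or above 50; inconclusive = only one of the two criteria met; inactive = mean below 50 and not all replicates reaching 50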;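 also: 0% = plate neutral controls and 100% = maraviroc near 300 nM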
# esBAF inh – inhibitors of esBAF chromatin remodeling in mouse ES cells | Bmi1-luciferase knock-in reporter, 24 h; 100% = twice the neutral-well signal | reporter increase, % at 12.5 µM | 350,000 tested, 2% active; in the data active = activation above about 40%; inconclusive = no clear call, values can overlap the other calls;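 also: 0% = median of the plate's neutral control wells and 100% = double that signal; a rise in the Bmi1 reporter signal indicates esBAF inhibition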
# * hit, by the source's call; i = inactive; ? = inconclusive; / = no result shown; [ ] = remark or other dose. An excerpt weighted towards active compounds, which were near 3.5% of everything screened.
SMILES,Wnt bcat act,MITF act,Cneo AK release,ERAP1 inh,HIV Env fusion,esBAF inh
Cc1ccc(C(C(=O)NC(C)(C)C)N(Cc2cccs2)C(=O)c2csnn2)cc1 (centres undefined),/,-3.3,0.6,/,79.4*,/
C[C@@H]1CN([C@H](C)CO)C(=O)c2cc(C#C[C@@H](C)O)cnc2O[C@@H]1CN(C)C(=O)c1ccc(F)cc1,/,/,-14.7,-0.9,8.3[16.7 µM],-0.1
COC(=O)C1=C(N)Oc2cc(N(C)C)ccc2C1c1ccccc1OC (centres undefined),/,/,9.0,/,61.0*,-13.5
COc1ccc(CN(C)C(=O)c2ccc(OCC(=O)Nc3cccc(C(F)(F)F)c3)c(OC)c2)c(OC)c1,-1.7,-34.9,-2.3,-0.8,75.7*,7.2
CC1CCc2cc(F)cc3c(=O)c(C(=O)O)cn1c23 (centres undefined),-1.4,4.9,-1.0,38.5*,2.1,0.7
Cc1nc(-c2cc(-c3ccc(Cl)cc3)no2)cs1,35.6*,9.8,/,2.0,-47.7,/
COc1ccc(NC(=S)Nc2cccnc2)c(OC)c1,-1.2,2.3,-1.6,-1.7,-7.1,-13.6
C=CCN(Cc1ccc(OC)c(OC)c1)C(=O)c1cc2cc(F)ccc2[nH]1,1.9,0.1,-1.3,-3.3,76.1*,25.3
COc1ccc2c3c([nH]c2c1)[C@H](CO)N(Cc1ccccc1)CC31CN(C)C1,/,/,/,-3.1,/,/
Oc1ccccc1CNc1ccc2c(c1)OCCO2,6.8,25.8,-1.5,6.5,6.6,-40.9
C[C@H]1CN([C@@H](C)CO)C(=O)Cc2cc(NC(=O)Nc3cccc4ccccc34)ccc2O[C@H]1CN(C)Cc1ccc(C(=O)O)cc1,/,/,8.5,-13.6,/,1.6
COc1ccc(NC(=O)N(C)C[C@@H]2Oc3ccc(NS(=O)(=O)c4ccc(C)cc4)cc3C(=O)N([C@@H](C)CO)C[C@@H]2C)cc1,/,/,/,/,-5.8[16.7 µM],-4.8
Cc1cc(Cl)ccc1OCc1cn2cccnc2n1,16.4,82.5*,/,-8.5,-33.8,/
COc1ccc(S(=O)(=O)Nc2cccc3c2O[C@H](CN(C)S(=O)(=O)c2cn(C)cn2)[C@H](C)CN([C@H](C)CO)C3=O)cc1,/,/,48.9,-0.3,/,-8.1
C[C@H](CO)N1C[C@H](C)[C@@H](CN(C)C(=O)C2CCOCC2)Oc2ncc(C3=CCCC3)cc2C1=O,/,/,-0.3,-0.7,-0.1[16.7 µM],1.6
S=C(Nc1ccc(Cl)cc1Cl)Nc1ccccc1Oc1ccccc1,/,9.5,359.7*,/,/,7.6
O=C(CCCCCCC(=O)Nc1ccc(CO)cc1)NOCc1ccccc1,/,/,-4.5,1.1,-8.9[16.7 µM],/
COc1ccc(OCc2cc(C(=O)N(C)C3CCOCC3)no2)c2ccccc12,13.2,15.7,-2.6,-1.0,-42.9,38.5
Cc1ccc(OCc2cc(C(=O)NCC(C)(C)N3CCOCC3)no2)cc1C,46.6*,121.2*,-1.5,-1.3,-69.2,/
Clc1ccc(-c2nnc(CCc3ccccc3)o2)c(Cl)c1,19.5,?,-1.8,3.9,/,59.8*
COc1ccc(S(=O)(=O)N(C)C[C@@H]2OCCCC[C@H](C)Oc3ccc(NC(=O)CCCN(C)C)cc3C(=O)N([C@@H](C)CO)C[C@H]2C)cc1,/,/,-1.7,-0.8,3.8[16.7 µM],-4.5
C[C@@H](NC(=O)C[C@@H]1C[C@H]2c3cc(NC(=O)CC4CC4)ccc3O[C@H]2[C@H](CO)O1)c1ccccc1,/,/,/,/,/,-3.0
Nc1c(Br)cc2oc(-c3ccccc3)nc2c1Br,/,36.0,0.6,/,/,58.2*
C/C(=N\OC(=O)c1ccc(F)cc1)c1sc(-c2ccc(Cl)cc2)nc1C,51.0*,71.6,-3.5,-3.4,-125.4,?
c1nc(SSc2ncnc3nc[nH]c23)c2[nH]cnc2n1,-3.1,-26.9,/,32.7*,-6.0,/
SMILES,Wnt bcat act,MITF act,Cneo AK release,ERAP1 inh,HIV Env fusion,esBAF inh
N#C[C@@H]1[C@H](c2ccccc2-c2ccc(F)cc2)[C@H](CO)N1C(=O)NC1CCCCC1,/,/,/,0.2,/,/
CCCCN1CC(COCc2ccccc2)Oc2cccc(Oc3ccc(C(C)C)cc3)c2S1(=O)=O (centres undefined),-7.4,-5.6,-2.1,-0.8,63.5*,1.6
O=C(C[C@@H]1C=C[C@H](NC(=O)Nc2cc(F)ccc2F)[C@H](CO)O1)NCc1ccc2c(c1)OCO2,/,/,1.2,-5.7,/,3.2
CO[C@H](CN(C)C(=O)c1ccccc1F)[C@@H](C)CN([C@H](C)CO)S(=O)(=O)c1ccc(F)cc1,/,/,6.2,-0.6,/,-3.2
COC(=O)C1=C(C)N(Cc2ccc(Cl)cc2)C(=S)NC1c1ccc(Cl)cc1 (centres undefined),-5.0,/,/,4.0,60.6*,/
O=C(Nc1ccccc1)OCC1COC(c2ccccc2)(c2ccccc2)O1 (centres undefined),48.8*,4.1,2.9,1.6,7.0,/
Fc1cc(Cl)c(OCc2noc(-c3ccsc3)n2)c(Cl)c1,-0.1,90.1*,/,-2.2,-14.8,/
COc1ccc(OCC(O)CNC(C)c2ccccc2)cc1 (centres undefined),-1.0,15.9,2.4,0.4,3.1,-3.4
COc1cccc(C#Cc2ccc3c(c2)[C@H]2[C@H](CCN2C(=O)c2ccc4c(c2)OCO4)[C@@H](CO)N3)c1,/,/,/,-1.1,/,/
CCC(CO)Nc1ccn2nc(-c3ccccc3)cc2n1 (centres undefined),-2.4,/,11.6,6.9,/,69.2*
O=C(C[C@@H]1CC[C@@H]2[C@H](COC[C@H](O)CN2Cc2ccc(Cl)cc2)O1)NCc1cccc(F)c1,/,/,2.3,2.6,/,18.1
CN1C(=O)c2cc(NC(=O)C3CCCC3)ccc2OC[C@@H]2O[C@H](CC(=O)NCCc3ccncc3)CC[C@H]21,/,/,/,0.6,/,/
C[C@H](CO)N1C[C@H](C)[C@H](CN(C)CC2CC2)Oc2ccc(NC(=O)c3ccncc3)cc2CC1=O,/,/,-4.7,4.0,-2.9[16.7 µM],6.3
COc1ccc(-c2cc(C(=O)NCc3cccnc3)no2)cc1OC,/,9.0,-0.7,/,-15.6,10.3
O=C(C1CCCN(S(=O)(=O)c2ccc(F)cc2)C1)N1CCOCC1 (centres undefined),43.3*,59.5,-2.2,2.8,-35.1,55.2*
COc1ccccc1NC(=O)c1cnc(SCC(=O)NCC2CCCO2)n(C)c1=O (centres undefined),32.3*,-67.9,-15.1,3.4,-11.1,1.4
C/C(=N/N=C/c1ccccc1O)c1ccccc1O,44.3*,55.9,-0.9,-2.4,-66.5,48.5
COc1cccc(-c2ccc(CC[C@H]3O[C@H]4CC[C@@H](CO)O[C@H]4C[C@@H]3NC(=O)c3cnccn3)cc2)c1,/,/,/,3.9,/,/
COc1ccc2c3c([nH]c2c1)[C@H](CO)N(C(=O)NC(C)C)CC31CN(C(=O)NC(C)C)C1,/,/,/,4.4,-20.8[16.7 µM],/
c1ccc(N=Nc2ccc(C3=NCCO3)cc2)cc1,44.4*,/,-6.3,-1.9,-254.1,-36.5
